Here are results for 6 compounds from ChEMBL document CHEMBL1132166, “Synthesis and biological evaluation of dihydrobenzofuran lignans and related compounds as potential antitumor agents that inhibit tubulin polymerization” (J Med Chem, 1999).

The test system of experiment [1] is Panel (Carcinoma cell lines). In words: The molar drug concentration required for 50% growth inhibition. In kind it is functional. The conditions noted are these: Homo sapiens. An outline of the steps:
(§1)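 NCI in vitro human tumor cell line screening panel; each compound tested at a minimum of five concentrations at 10-fold dilutions, highest 100 µM, over a 48 h assay. GI50 is the molar concentration giving 50% growth inhibition. TGI and LC50 were also derived, and the average log GI50 was taken across all lines tested.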

Experiment [2] addresses T1, Tubulin (Bos taurus, UniProt Q6B856+Q862L2+Q862F3). Kind of experiment: (§2) Inhibitory activity against purified bovine brain tubulin. In kind it is functional. Put shortly: (§3)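 Tubulin assembly: drug and tubulin were preincubated in glutamate for 15 min at 30 °C, then chilled on ice. GTP was added and assembly started by a 0→30 °C jump in a recording spectrophotometer. After 20 min, mixtures were chilled to 0 °C to confirm reversibility. IC50 was taken from inhibition of the extent of assembly across a drug concentration series (n = 3, SD).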

Experiment [3] has as its system HL-60. In words: Inhibitory activity against HL 60 cells. In kind it is functional, cell-based. To be noted: Homo sapiens. Put shortly:
(§4)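 HL-60 human leukemia cells were grown for 24 h with compound. Growth was measured as the increase in cell number from time zero, and the IC50 was taken from that growth. Mitotic arrest was scored as the fraction of cells with condensed chromosomes after 24 h at 10 µM.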

Experiment [4] concerns the target T1, Tubulin. The experiment is described as §2. An outline of the steps: as §3
Experiment [5] addresses Tubulin alpha chain (Sus scrofa) (UniProt P02550). To be noted: Homo sapiens; 5.0 uM.
Experiment [6] shares this target. The conditions noted are these: Homo sapiens; 1.0 uM.
Experiment [7] has as its system Panel (Carcinoma cell lines). Kind of experiment: Average log GI50 value against a panel of human cancer cell lines. In kind it is functional. Put shortly:
as §1

In experiment [8] the test system is MCF7. Kind of experiment: Growth inhibitory activity determined against MCF-7 breast cancer cell line. In kind it is functional. The conditions noted are these: Homo sapiens. Put shortly: as §1
A further experiment deals with MDA-MB-4. In words: Cytotoxicity against MDA-MB-435 breast cancer cell line. In kind it is functional. The conditions noted are these: Homo sapiens. Put shortly:
as §1

The next experiment deals with CCRF-CEM. In words: Growth inhibitory activity determined against CCRF-CEM leukemia cell line. In kind it is functional. To be noted: Homo sapiens. Put shortly: as §1
The test system of the next experiment is RPMI-8226. Kind of experiment: Growth inhibitory activity determined against RPMI-8226 leukemia cell line. In kind it is functional. To be noted: Homo sapiens. An outline of the steps: as §1
The test system of the next experiment is SR. In words: Growth inhibitory activity determined against SR leukemia cell line. In kind it is functional. To be noted: Homo sapiens. An outline of the steps: as §1
The subject of another experiment is MDA-N. Kind of experiment: Cytotoxicity against MDA-N breast cancer cell line. In kind it is functional. To be noted: Homo sapiens. An outline of the steps:
as §1

Experiment [9] relates to HL-60. Kind of experiment: Compound was evaluated for its effect on the growth of HL 60 human leukemia cells. In kind it is functional, cell-based. An outline of the steps:
as §4

The test system of the next experiment is MOLT-4. In words: Growth inhibitory activity determined against MOLT-4 leukemia cell line. In kind it is functional. To be noted: Homo sapiens. Put shortly:
as §1

Another experiment has as its system MDA-MB-231. Kind of experiment: Growth inhibitory activity determined against MDA-MB-231/ATCC breast cancer cell line. In kind it is functional. To be noted: Homo sapiens. An outline of the steps: as §1
In experiment [10] the test system is MCF7. Kind of experiment: Growth inhibitory activity determined against MCF-7/ADR-RES breast cancer cell line. To be noted: Homo sapiens. In kind it is functional. Put shortly:
as §1

In the next experiment the test system is Hs-578T. Kind of experiment: Growth inhibitory activity determined against HS 578 T breast cancer cell line. In kind it is functional. The conditions noted are these: Homo sapiens. Put shortly:
as §1

In a further experiment the test system is BT-549. In words: Cytotoxicity against BT-549 breast cancer cell line. In kind it is functional. The conditions noted are these: Homo sapiens. Put shortly:
as §1

Chain of Tubulin alpha chain (Sus scrofa) (P02550 whole entry, looked up): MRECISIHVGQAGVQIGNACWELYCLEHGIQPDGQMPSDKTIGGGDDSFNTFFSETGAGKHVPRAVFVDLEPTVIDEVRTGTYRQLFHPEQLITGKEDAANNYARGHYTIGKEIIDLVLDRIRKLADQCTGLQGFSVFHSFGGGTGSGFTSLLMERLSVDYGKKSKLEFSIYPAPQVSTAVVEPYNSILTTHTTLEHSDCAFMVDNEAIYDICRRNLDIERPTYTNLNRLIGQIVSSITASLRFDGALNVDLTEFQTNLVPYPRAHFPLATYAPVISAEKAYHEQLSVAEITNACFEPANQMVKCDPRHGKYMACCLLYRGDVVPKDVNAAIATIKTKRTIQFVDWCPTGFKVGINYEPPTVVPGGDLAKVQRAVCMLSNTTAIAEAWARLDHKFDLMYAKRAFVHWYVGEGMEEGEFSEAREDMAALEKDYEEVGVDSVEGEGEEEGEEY

Take `COC(=O)/C=C/c1cc(OC)c2c(c1)[C@@H](C(=O)OC)[C@H](c1ccc(OC)c(OC)c1)O2`: halving of growth in experiment [1] (GI50) required 5100 nM. Further, the IC50 is greater than 40000 nM at Tubulin [2], 80 nM with HL-60 [3] and greater than 40000 nM against Tubulin [4].
Turning to `COc1ccc(/C=C\c2cc(OC)c(OC)c(OC)c2)cc1O`, the inhibition in [5] worked out at 100%; in experiment [6], 88%.
Consider `OCCCc1cc(O)c2c(c1)[C@@H](CO)[C@H](c1ccc(O)c(O)c1)O2`, for which the “log GI50” value in experiment [7] is recorded as -4.01.
As to `COC(=O)/C=C/c1cc(OC)c2c(c1)[C@@H](C(=O)OC)[C@H](c1ccc(O)c(OC)c1)O2`, halving of growth in experiment [1] (GI50) required 3300 nM. Besides, the IC50 on Tubulin [2] was greater than 40000 nM.
In the case of `COC(=O)CCc1cc(O)c2c(c1)[C@@H](C(=O)OC)[C@H](c1ccc(O)c(O)c1)O2`, the “log GI50” value in experiment [7] is -4.97.
`COC(=O)/C=C/c1cc(O)c2c(c1)[C@@H](C(=O)OC)[C@H](c1ccc(O)c(O)c1)O2`: the GI50 in the experiment with MCF7 [8] was 29 nM; in the experiment on MDA-MB-4, less than 10 nM; in the experiment with CCRF-CEM, 33 nM; in experiment [1], 300 nM; in the experiment with RPMI-8226 it was 55 nM; in the experiment on SR it was 69 nM. In addition, the GI50 in [7] was 288 nM; with MDA-N, less than 10 nM; with MOLT-4 it was 81 nM; in the experiment on MDA-MB-231 it was 50 nM; with MCF7 [10] it was 54 nM; in the experiment with Hs-578T, 45 nM. Besides, the GI50 in the experiment on BT-549 was less than 10 nM. This compound showed an IC50 with HL-60 [9] of 200 nM.

The term GI50 denotes the concentration giving 50% growth inhibition. Read a high GI50 as lower sensitivity of the cells. The IC50 is the concentration that gives 50% inhibition. A high value points to lower potency. As usually defined, the inhibition is the drop in the measured response relative to a control, in per cent. A higher inhibition goes with a response far below the control.
